Assay [1] deals with MV4-11. Briefly: Cytotoxicity against human MV4-11 cells measured after 72 hrs by spectrophotometer method. It counts as functional, cell-based. The following applies: MV4-11, 72 h.
Assay [2] can be described thus: Cytotoxicity against human MRC9 cells measured after 72 hrs by spectrophotometer method. The following applies: MRC9, 72 h. It counts as cell-based.
The target of a further assay is T1, Histone deacetylase 6 (Danio rerio, UniProt F8W4B7).
T1 sequence (F8W4B7 whole entry): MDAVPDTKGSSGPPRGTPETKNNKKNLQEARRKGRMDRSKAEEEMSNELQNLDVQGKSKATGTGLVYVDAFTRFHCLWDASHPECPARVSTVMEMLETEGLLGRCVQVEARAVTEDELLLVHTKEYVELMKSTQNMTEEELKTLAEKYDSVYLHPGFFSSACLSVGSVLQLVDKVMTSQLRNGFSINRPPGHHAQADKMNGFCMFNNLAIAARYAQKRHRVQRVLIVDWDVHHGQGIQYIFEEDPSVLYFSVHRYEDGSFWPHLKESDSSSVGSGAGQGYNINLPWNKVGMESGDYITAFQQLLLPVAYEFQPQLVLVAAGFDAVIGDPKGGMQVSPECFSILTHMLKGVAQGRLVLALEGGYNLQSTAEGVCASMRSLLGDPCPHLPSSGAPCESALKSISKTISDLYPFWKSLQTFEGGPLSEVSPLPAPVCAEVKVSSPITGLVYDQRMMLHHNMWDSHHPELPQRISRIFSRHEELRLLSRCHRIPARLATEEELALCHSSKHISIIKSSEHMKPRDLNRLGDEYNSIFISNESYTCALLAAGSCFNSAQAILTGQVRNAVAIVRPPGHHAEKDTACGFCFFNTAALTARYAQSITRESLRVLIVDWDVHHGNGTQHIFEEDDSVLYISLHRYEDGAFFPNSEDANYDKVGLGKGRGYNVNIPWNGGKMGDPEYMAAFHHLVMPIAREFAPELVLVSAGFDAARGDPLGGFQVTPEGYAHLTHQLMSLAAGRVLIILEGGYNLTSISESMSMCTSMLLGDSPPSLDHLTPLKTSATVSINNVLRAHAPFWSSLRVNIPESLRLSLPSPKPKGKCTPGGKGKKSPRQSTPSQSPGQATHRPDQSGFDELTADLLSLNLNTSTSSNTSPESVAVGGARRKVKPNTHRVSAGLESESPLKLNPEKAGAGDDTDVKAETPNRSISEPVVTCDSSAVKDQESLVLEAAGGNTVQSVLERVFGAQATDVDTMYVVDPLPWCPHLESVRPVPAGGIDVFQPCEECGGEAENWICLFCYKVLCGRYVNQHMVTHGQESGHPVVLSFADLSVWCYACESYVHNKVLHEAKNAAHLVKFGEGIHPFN
Briefly: Inhibition of N-terminal 6 His-SUMO tagged Zebrafish HDAC6 CD2 domain expressed in Escherichia coli BL21(DE3) RILP pretreated for 10 mins before FITC-M344 addition and measured after 10 mins by fluorescence polarization competition assay.

Assay [3] deals with T2, Protein deacetylase HDAC6 (Homo sapiens) (UniProt Q9UBN7).
T2 sequence (whole entry): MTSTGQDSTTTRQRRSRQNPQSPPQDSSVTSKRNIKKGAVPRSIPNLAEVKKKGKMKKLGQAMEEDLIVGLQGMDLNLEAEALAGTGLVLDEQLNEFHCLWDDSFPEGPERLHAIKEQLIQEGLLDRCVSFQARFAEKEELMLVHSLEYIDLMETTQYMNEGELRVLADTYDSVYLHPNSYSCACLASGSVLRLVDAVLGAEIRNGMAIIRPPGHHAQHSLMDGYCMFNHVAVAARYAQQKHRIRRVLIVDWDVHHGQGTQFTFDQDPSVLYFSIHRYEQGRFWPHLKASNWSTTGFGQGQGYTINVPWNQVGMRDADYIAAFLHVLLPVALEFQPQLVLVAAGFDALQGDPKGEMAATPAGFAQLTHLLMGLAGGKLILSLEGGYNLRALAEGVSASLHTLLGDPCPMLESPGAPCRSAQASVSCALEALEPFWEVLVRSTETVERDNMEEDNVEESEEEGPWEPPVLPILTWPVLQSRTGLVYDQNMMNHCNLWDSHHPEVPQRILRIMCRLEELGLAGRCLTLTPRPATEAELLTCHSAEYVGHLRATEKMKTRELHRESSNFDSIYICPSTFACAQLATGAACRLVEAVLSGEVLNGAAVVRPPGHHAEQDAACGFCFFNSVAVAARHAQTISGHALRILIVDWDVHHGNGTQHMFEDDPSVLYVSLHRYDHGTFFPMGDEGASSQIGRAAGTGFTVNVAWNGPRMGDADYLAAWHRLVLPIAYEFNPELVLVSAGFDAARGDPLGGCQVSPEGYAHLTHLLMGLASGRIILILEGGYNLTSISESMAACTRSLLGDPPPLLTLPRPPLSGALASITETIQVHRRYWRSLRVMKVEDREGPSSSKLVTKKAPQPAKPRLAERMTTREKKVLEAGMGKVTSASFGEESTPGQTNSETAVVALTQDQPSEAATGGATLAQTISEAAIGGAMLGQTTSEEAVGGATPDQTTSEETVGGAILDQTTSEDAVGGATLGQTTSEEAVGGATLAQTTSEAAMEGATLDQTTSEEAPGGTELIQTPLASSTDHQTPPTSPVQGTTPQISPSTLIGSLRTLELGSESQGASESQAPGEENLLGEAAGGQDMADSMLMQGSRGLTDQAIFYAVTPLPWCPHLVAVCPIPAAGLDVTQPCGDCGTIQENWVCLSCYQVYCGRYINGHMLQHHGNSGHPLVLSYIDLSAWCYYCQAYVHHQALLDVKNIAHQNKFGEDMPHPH
Briefly: Inhibition of HDAC6 in human MV4-11 cells assessed as increase in acetylation of alpha tubulin at 0.5 uM measured after 6 hrs by Western blot assay relative to histone H3 acetylation. It is filed as cell-based. The gist of the method: (§1)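 MV4-11 cells were exposed to a range of concentrations for 6 h. Protein extracts were run on SDS-PAGE and immunoblotted for acetylated α-tubulin, acetylated histone H3 and acetylated histone H4, with HSC70 as the loading reference. A representative blot of three independent experiments is shown.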
A general note: In western blotting, separated proteins are transferred to a membrane and probed.

The target of assay [4] is T2, Protein deacetylase HDAC6 (Homo sapiens). The assay is described as follows: Inhibition of HDAC6 in human MV4-11 cells assessed as increase in acetylation of alpha tubulin at 0.5 uM measured after 6 hrs by Western blot assay relative to histone H4 acetylation. It is filed as cell-based. The gist of the method:
as §1

For assay [5], the target named is Class 1 histone deacetylase (Homo sapiens) (UniProt Q13547+O15379+Q92769+Q9BY41). The assay is described as follows: Inhibition of HDAC class 1 in human MV4-11 cells assessed as upregulation of acetylation of H3 histone at 5 uM measured after 6 hrs by Western blot assay. It counts as cell-based. The gist of the method:
as §1

In the next assay the test system is MM1.S. Briefly: Cytotoxicity against human MM1.S cells measured after 72 hrs by spectrophotometer method. It counts as functional, cell-based.
Assay [6] deals with MV4-11. The assay is described as follows: Induction of apoptosis in human MV4-11 cells assessed as late apoptotic cells at 4 microM measured after 18 hrs by Annexin V/Propidium iodide stain based Flow cytometry assay (reference value: 4.91%). It counts as functional.
The subject of the next assay is RPMI-8226. The assay is described as follows: Cytotoxicity against human RPMI-8226 cells measured after 72 hrs by spectrophotometer method. It counts as functional, cell-based. The following applies: RPMI-8226, 72 h.
For assay [7], the system named is Fibroblast. The assay is described as follows: Cytotoxicity against human fibroblasts measured after 72 hrs by spectrophotometer method. It is filed as cell-based.
Another assay relates to HUVEC. The assay is described as follows: Cytotoxicity against human HUVEC cells measured after 72 hrs by spectrophotometer method. It is filed as cell-based.
Assay [8] has as its system Fibroblast. The assay is described as follows: Cytotoxicity against pooled human fibroblasts measured after 72 hrs by spectrophotometer method. It counts as cell-based.
Assay [9] can be described thus: Selectivity ratio of IC50 for full length recombinant human HDAC3 to IC50 for full length recombinant human HDAC6.
The nature of assay [10]: Cytotoxicity against human MRC9 cells. It counts as functional, cell-based.

Activity calls are given as the source filed them. The calls are words filed in the database; no cut-off is given here.

One may read the IC50 as the point on the concentration scale where inhibition reaches its midpoint.

Class 1 histone deacetylase (Homo sapiens), sequence (O15379 whole entry, looked up): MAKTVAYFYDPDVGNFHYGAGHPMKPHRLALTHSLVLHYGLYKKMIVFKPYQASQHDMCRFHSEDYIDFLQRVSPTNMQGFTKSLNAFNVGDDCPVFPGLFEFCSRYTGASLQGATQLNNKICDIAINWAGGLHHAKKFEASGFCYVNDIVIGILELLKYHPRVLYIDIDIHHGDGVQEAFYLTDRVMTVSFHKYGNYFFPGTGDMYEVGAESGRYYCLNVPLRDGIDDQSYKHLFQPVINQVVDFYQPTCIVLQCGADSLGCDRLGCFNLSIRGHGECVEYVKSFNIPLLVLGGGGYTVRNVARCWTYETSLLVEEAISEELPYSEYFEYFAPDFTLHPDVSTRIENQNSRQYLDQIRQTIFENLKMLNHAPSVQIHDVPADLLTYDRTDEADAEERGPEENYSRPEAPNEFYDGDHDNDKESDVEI
Class 1 histone deacetylase (Homo sapiens), sequence (Q13547 whole entry, looked up): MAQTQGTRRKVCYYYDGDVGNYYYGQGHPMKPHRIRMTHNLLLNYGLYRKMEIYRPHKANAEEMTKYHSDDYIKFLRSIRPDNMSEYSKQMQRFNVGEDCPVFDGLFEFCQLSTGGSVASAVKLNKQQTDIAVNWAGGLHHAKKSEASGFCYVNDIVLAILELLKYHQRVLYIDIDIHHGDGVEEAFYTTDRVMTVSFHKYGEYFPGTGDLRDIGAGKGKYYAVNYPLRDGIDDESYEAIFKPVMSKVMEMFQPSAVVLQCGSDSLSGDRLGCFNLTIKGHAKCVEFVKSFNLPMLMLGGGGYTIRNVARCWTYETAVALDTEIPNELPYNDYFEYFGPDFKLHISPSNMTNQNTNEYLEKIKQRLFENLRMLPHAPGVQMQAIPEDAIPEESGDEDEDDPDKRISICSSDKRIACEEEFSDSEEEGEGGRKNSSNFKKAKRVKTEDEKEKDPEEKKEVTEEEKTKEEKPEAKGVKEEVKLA
Class 1 histone deacetylase (Homo sapiens), sequence (Q92769 whole entry, looked up): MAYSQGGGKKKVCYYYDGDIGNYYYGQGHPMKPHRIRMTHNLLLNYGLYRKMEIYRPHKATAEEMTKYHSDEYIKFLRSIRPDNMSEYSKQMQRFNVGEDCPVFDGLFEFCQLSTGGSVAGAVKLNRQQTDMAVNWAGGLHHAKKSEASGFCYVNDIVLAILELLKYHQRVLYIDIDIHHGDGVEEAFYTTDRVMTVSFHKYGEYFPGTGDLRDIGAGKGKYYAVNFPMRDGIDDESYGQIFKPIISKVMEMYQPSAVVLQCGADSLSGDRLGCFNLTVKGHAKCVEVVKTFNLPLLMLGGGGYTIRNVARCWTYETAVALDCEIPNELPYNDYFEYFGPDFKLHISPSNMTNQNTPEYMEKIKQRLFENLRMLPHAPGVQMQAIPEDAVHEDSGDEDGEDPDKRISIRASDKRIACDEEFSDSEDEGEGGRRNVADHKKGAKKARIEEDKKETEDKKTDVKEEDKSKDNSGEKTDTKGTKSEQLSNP
Class 1 histone deacetylase (Homo sapiens), sequence (Q9BY41 whole entry, looked up): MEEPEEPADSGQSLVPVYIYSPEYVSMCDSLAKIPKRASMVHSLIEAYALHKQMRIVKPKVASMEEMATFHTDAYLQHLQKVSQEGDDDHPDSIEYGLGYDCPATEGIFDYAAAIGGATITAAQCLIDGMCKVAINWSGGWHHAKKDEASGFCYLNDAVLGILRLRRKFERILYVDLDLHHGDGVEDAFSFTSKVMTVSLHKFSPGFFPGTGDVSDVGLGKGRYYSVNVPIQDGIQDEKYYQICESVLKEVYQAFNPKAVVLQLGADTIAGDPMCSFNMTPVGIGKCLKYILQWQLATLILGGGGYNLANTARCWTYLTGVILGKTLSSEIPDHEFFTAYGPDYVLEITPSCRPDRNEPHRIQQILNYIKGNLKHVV

For the compound `O=C(CCCCCCNC(=O)c1cnc(N(c2ccccc2)c2ccccc2Cl)nc1)NO` [CITARINOSTAT], the IC50 with MV4-11 [1] was 1240 nM; in [2], over 25000 nM; on Histone deacetylase 6, 154 nM; in the assay on MM1.S, 1520 nM; in the assay with RPMI-8226 it was 3160 nM; with Fibroblast [7] it was 5700 nM. The IC50 in the assay on HUVEC came out at 4900 nM; with Fibroblast [8] it was 7400 nM. For the same compound, the result in assay [3] and in assay [4] was Active. The inhibition entry in [5] was “Active”. In addition, the Activity in the assay on MV4-11 [6] was found to be 17%.
Regarding `O=C(CCCCCCNC(=O)c1cnc(N(c2ccccc2)c2ccccc2)nc1)NO` [RICOLINOSTAT], the concentration for half-maximal inhibition (IC50) is 656 nM in the assay on MV4-11 [1], over 15000 nM in assay [2] and 90 nM on Histone deacetylase 6.
On to `CC(C)(C)c1ccc(C(=O)Nc2ccc(C(=O)NO)cc2)cc1`, for which the IC50 in [2] was over 25000 nM; on Histone deacetylase 6, 269 nM; in [10], over 25000 nM. Moreover, the Ratio IC50 in [9] amounted to 7.66.

The values are drawn from ChEMBL document CHEMBL4706499, “PTG-0861: A novel HDAC6-selective inhibitor as a therapeutic strategy in acute myeloid leukaemia” (Eur J Med Chem, 2020).
